Measured values from ChEMBL document CHEMBL2311405, “Synthesis and biological evaluation of indenoisoquinolines that inhibit both tyrosyl-DNA phosphodiesterase I (Tdp1) and topoisomerase I (Top1)” (J Med Chem, 2013).
Activity calls are given as the source filed them. The rule behind the calls is not given here.

Key:
SF-539 = assay: Growth inhibition of human SF539 cells; assay type: functional
Outline: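 Human cancer cell line panel, compounds tested at concentrations up to 10 μM. GI50 per cell line is the mean of two determinations where a standard error is given, otherwise from one determination.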

SN12C = assay: Growth inhibition of human SN12C cells; assay type: functional
UACC-62 = assay: Growth inhibition of human UACC62 cells; assay type: functional
HCT-116 = assay: Growth inhibition of human HCT116 cells; assay type: functional
HOP-62 = assay: Growth inhibition of human HOP62 cells; assay type: functional
[1] = biological target: T1, DNA topoisomerase 1 (Homo sapiens) (UniProt P11387); assay: Inhibition of recombinant Top1 (unknown origin) using 3'-[32P]-end-labeled 117 bp oligonucleotide as substrate after 20 mins by SDS-PAGE analysis relative to 1 uM camptothecin
T1 sequence (whole entry): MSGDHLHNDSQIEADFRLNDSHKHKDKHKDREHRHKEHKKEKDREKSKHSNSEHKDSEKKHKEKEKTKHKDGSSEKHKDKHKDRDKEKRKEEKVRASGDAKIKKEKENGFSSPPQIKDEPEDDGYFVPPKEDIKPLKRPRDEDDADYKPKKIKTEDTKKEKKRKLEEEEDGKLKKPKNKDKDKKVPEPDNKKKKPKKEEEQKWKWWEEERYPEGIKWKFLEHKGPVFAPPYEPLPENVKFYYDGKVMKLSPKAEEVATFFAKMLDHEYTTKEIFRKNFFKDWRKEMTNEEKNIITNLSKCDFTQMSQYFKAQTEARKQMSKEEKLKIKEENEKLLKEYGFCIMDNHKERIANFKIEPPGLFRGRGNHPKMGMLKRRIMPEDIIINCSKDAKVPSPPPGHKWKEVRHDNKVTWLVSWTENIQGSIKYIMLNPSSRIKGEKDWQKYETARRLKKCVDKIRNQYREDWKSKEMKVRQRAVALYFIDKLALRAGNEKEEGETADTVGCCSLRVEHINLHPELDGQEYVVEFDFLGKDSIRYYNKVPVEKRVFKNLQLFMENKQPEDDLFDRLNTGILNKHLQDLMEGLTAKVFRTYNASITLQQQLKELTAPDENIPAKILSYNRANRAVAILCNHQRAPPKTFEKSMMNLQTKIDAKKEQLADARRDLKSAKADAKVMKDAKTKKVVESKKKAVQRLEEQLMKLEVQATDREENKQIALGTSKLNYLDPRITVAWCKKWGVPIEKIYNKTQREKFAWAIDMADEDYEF

Compound: COc1ccc2c(c1)C(=O)c1c-2n(CCCN)c(=O)c2cc([N+](=O)[O-])ccc12
- GI50 (SF-539): < 10 nM
- GI50 (SN12C): < 10 nM
- GI50 (UACC-62): < 10 nM
- GI50 (HCT-116): < 10 nM
- GI50 (HOP-62): < 10 nM
- inhibition [1]: Active

Compound: COc1cccc2c1-c1c(c3ccc([N+](=O)[O-])cc3c(=O)n1CCCN)C2=O
- inhibition [1]: Active
